Experimental data from paper PMC7672428 (Nucleic Acids Research, 2020).

Experiments:
[1] = test system: Ku80-null mouse embryo fibroblasts (MEF); experiment: CCK-8 cell viability, Ku80-null MEF; format: cell-based
Procedure, shortened: (§1)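 Ku80-wt and Ku80-null MEFs in RPMI with 10% FBS, 5 × 10^3 per well, grown 24 h before treatment. Exposed 48 h in Opti-MEM to vehicle or 20 μM test compound, concurrently with indicated bleomycin concentrations (or compound alone), 1% DMSO constant. CCK-8 about 2 h, A450 read; percent viability relative to vehicle controls. Mean and SEM of triplicates.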

Solubility and stability = format: physicochemical
Ku70/80 = Ku70/80 (Homo sapiens, UniProt P12956+P13010); experiment: Electrophoretic mobility shift assay; format: binding
Sequence of Ku70/80 (P12956 whole entry): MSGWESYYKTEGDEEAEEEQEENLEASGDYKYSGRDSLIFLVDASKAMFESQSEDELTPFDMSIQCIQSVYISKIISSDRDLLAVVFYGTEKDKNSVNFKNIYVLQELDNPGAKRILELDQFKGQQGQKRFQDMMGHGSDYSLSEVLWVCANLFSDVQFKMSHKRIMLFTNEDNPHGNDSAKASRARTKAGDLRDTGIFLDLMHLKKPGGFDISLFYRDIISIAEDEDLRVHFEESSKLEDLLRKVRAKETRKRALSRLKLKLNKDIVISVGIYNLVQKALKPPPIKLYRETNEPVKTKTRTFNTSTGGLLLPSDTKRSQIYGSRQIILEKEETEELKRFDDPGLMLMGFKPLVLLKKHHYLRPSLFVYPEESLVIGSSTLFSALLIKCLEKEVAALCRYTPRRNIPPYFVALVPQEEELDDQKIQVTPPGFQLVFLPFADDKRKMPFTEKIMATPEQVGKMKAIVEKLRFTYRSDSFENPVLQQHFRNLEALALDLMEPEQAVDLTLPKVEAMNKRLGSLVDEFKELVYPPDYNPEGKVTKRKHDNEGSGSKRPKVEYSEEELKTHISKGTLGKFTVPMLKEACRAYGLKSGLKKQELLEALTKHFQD
Sequence of Ku70/80 (P13010 whole entry): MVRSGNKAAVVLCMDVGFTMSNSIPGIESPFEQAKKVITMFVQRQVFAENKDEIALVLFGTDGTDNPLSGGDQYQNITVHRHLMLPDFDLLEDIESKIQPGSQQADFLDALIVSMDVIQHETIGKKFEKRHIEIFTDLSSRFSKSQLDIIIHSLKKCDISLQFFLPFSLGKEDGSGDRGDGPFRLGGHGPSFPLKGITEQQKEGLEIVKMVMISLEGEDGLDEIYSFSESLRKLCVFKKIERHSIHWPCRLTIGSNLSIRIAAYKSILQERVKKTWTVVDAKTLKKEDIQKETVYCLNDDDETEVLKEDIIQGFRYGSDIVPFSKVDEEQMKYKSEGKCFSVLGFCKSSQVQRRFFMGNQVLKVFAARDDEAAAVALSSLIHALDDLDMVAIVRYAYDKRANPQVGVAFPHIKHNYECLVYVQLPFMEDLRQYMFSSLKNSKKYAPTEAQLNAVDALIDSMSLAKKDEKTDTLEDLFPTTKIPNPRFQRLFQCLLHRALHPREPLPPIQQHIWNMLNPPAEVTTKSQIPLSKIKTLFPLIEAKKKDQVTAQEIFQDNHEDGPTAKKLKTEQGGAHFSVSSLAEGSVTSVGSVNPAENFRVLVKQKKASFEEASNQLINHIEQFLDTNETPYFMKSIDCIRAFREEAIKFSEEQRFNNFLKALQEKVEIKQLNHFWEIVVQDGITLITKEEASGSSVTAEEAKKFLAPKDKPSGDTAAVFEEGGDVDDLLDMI
Procedure, shortened: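 Purified Ku pre-incubated with varying concentrations of test compound, then added to 5′-[32P]-labeled 30-bp duplex DNA made by annealing a labeled strand to its complement. Incubated 30 min at 25°C, resolved on a 6% non-denaturing polyacrylamide gel, then phosphorimaged and quantified. Triplicate titrations, IC50 from fitted binding curves.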

DNA-PK = DNA-PK (Homo sapiens, UniProt P12956+P13010); experiment: DNA-PK phosphoryl-transferase kinase assay with p53 peptide substrate; format: biochemical
Sequence of DNA-PK (P12956 whole entry): as the sequence (P12956 whole entry) above
Sequence of DNA-PK (P13010 whole entry): as the sequence (P13010 whole entry) above
Procedure, shortened: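 DNA-PKcs purified from HeLa or HEK 293 cells and combined with Ku; test compound pre-incubated with the enzyme 15 min. Reaction started with ATP, unlabeled 30-bp duplex DNA and synthetic p53-based peptide. [32P] transfer run at 37°C for 15 min, stopped with 30% acetic acid, spotted on P81 filters and washed. Read by phosphorimaging. Triplicate titrations, IC50 from fitted binding curves.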

[2] = test system: Ku80-wt mouse embryo fibroblasts (MEF); experiment: CCK-8 cell viability, wild type MEF; format: cell-based; conditions: 20 μM
Procedure, shortened: as §1

H460 cells [3] = experiment: CCK-8 cell viability with etoposide; format: cell-based; conditions: 20 μM, 48 h
Procedure, shortened: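 H460 cells in RPMI with 10% FBS, plated at 5 × 10^3 per well and grown 24 h. Treated 48 h in Opti-MEM with 20 μM test compound or vehicle plus indicated etoposide concentrations, DMSO held at 1%. CCK-8 added for about 2 h, then A450 read; percent viability taken relative to vehicle-treated controls. Mean and SEM of triplicates.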

H460 cells [4] = experiment: CRISPR/Cas9 HDR-mediated gene insertion at EMX1; format: cell-based; conditions: 20 μM
Procedure, shortened: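 Donor carrying GFP and a puromycin-resistance gene, flanked by 800 bp homology arms to an EMX1 CRISPR cut site, co-transfected into H460 cells with EMX1 gRNA and Cas9 plasmids, with vehicle or 20 μM test compound. Junctional PCR on genomic DNA scored precise homologous integration among puromycin-resistant clones.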

γ-H2AX in H460 cells = experiment: Immunofluorescence of γ-H2AX after Bleomycin; format: cell-based; conditions: 20 μM, 10 μM Bleomycin 1 h
Procedure, shortened: (§2)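 H460 cells on coverslips overnight, then 10 μM bleomycin for 1 h at 37 °C with 20 μM test compound, given concurrently or after 1 or 2 h preincubation; controls in 1% DMSO. Fixed in 4% PFA, permeabilised in 0.1% Triton, blocked. Stained with anti-p-DNA-PKcs S2056 and anti-γH2AX S139 (1:200, overnight 4 °C), plus DAPI. Fiji scored p-S2056 intensity and γH2AX foci over 200 cells; median, unpaired t-test.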

MELK kinase = MELK kinase (Homo sapiens, UniProt Q14680); experiment: Kinase screen; format: biochemical; conditions: 2.5 μM
Sequence of MELK kinase (Q14680 whole entry): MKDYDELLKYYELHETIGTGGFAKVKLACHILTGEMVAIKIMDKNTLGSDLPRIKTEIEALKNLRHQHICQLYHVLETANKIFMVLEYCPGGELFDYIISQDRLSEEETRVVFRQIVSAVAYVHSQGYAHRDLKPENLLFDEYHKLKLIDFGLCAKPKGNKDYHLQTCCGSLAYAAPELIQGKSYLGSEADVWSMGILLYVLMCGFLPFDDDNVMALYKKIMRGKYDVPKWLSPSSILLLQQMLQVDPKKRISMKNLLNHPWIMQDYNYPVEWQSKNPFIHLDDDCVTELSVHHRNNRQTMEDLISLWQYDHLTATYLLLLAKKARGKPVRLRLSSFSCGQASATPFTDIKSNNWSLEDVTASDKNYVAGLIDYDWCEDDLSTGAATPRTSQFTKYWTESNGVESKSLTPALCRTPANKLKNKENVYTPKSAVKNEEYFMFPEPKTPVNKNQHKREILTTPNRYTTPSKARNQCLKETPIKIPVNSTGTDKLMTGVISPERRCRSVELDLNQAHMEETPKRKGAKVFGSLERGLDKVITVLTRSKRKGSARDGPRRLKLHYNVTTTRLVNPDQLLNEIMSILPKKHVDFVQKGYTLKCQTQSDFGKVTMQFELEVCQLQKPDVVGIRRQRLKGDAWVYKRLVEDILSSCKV
Procedure, shortened: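 Panel of 24 kinases, each with its own substrate, run in triplicate with or without 2.5 μM test compound using ADP-Glo. After ATP depletion, generated ADP was read by coupled luciferase luminescence. Percent activity remaining, or inhibition, calculated relative to DMSO vehicle controls.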

Ku protein = Ku protein (Homo sapiens, UniProt P12956+P13010); experiment: Thermal-shift assay; format: binding
Sequence of Ku protein (P12956 whole entry): as the sequence (P12956 whole entry) above
Sequence of Ku protein (P13010 whole entry): as the sequence (P13010 whole entry) above
Procedure, shortened: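 Purified Ku70/80 (baculovirus-infected Sf9 cells) mixed with DMSO vehicle or a fixed test-compound concentration, then split into aliquots. Aliquots heated 3 min at a range of temperatures, cooled to 4 °C and spun at 12,000 × g for 20 min. Soluble Ku70 detected by SDS-PAGE western blot with chemiluminescence. Band intensities normalised to the 40 °C point, fit to a 4-parameter sigmoid, giving T1/2.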

[5] = test system: DNA-PKcs p-S2056 in H460 cells; experiment: Immunofluorescence of DNA-PKcs p-S2056 after Bleomycin; format: cell-based; conditions: 20 μM, concurrent or 1-2 h pre-incubation, 10 μM Bleomycin 1 h
Procedure, shortened: as §2

In the case of `COc1cccc(NC(=O)c2cc(-c3ccc(/C=C4\C(=O)N(c5cccc(C(=O)O)c5)N=C4C)o3)ccc2Cl)c1` [compound 68], the “sensitivity to Bleomycin induced by compound, Ku80-null cells” value ([1]; 20 μM, concurrent 48 h with Bleomycin) is reported as “no significant increase in sensitivity”, the “solubility compared to 5102 and 5135” value (Solubility and stability) is reported as “significant increase in solubility” and the “fold increase in Ku–DNA binding inhibitory activity” value (Ku70/80; on incorporation of 3-methoxyphenyl amide into X80) is reported as 4 fold. The IC50 (DNA-PK) was 3120 ± 700 nM, the “sensitivity to Bleomycin induced by compound, wild type cells” value ([2]; concurrent 48 h with Bleomycin) was “increased sensitivity” and the “reduction in survival, single agent” value ([2]; preliminary single agent experiments) was < 10%.
In the case of `COc1cccc(NC(=O)c2cc(-c3ccc(CC4C(=O)N(c5cccc(C(=O)O)c5)N=C4C(F)(F)F)o3)ccc2Cl)c1` (stereo not drawn) [compound 322], the sensitization to etoposide (H460 cells [3]) is reported as “Sensitization to etoposide”, the IC50 (Ku70/80) is reported as 2660 ± 300 nM and the IC50 (DNA-PK) is reported as 110 ± 20 nM.
For `COc1cccc(NC(=O)c2cc(-c3ccc(CC4C(=O)N(c5cccc(-c6nnn[nH]6)c5)N=C4C)o3)ccc2Cl)c1` (stereo not drawn) [compound 245], the “Insertion efficiency (%)” value (H460 cells [4]) was 80%, the IC50 (Ku70/80) was 1990 ± 900 nM and the IC50 (DNA-PK) was 240 ± 15 nM. The “γ-H2AX (DDR)” value (γ-H2AX in H460 cells) was “inhibition of the DDR”, the “inhibition of MELK kinase” value (MELK kinase) was “moderate inhibition” and the “shift in Tm of Ku” value (Ku protein; vs vehicle Tm of 50°C) was 6 °C. For the same compound, the “Tm of Ku” value (Ku protein; with compound) was 56 °C and the “DNA-PKcs Ser 2056 phosphorylation in cells” value [5] was “reduced Ser 2056 phosphorylation”.
For Bleomycin [reference compound], the “increased sensitivity of Ku80-null cells compared to wt MEFs” value ([1]; 48 h, CCK-8) was ~6 fold.
For `O=c1cc(N2CCOCC2)oc2c(-c3cccc4c3sc3ccccc34)cccc12` [NU7441, reference compound], the “impact on Ku–DNA binding activity” value (Ku70/80) was “no impact”.
`COc1cccc(NC(=O)c2cc(-c3ccc(CC4C(=O)N(c5cccc(C(=O)O)c5)N=C4C)o3)ccc2Cl)c1` (stereo not drawn) [compound 149] gave an IC50 (Ku70/80) of 3720 ± 1500 nM and an IC50 (DNA-PK) of 500 ± 30 nM.
